Measurements from ChEMBL document CHEMBL3259640 (J Med Chem, 2014).
Values after ≈ are worked out from the molar mass of the structure shown. Active and inactive are the calls of the source. The rule behind the calls is not given here.

What was measured:
[1] = test system: K562; assay: Antiproliferative activity against human K562 cells assessed as cell viability after 96 hrs by CellTiter96 assay; type: functional, cell-based; details: K562, 96 h
[2] = test system: MDA-MB-468; assay: Antiproliferative activity against human MDA-MB-468 cells assessed as cell viability after 96 hrs by CellTiter96 assay; type: functional, cell-based; details: MDA-MB-468, 96 h
[3] = test system: MDA-MB-231; assay: Antiproliferative activity against human MDA-MB-231 cells assessed as cell viability after 96 hrs by CellTiter96 assay; type: functional, cell-based; details: MDA-MB-231, 96 h
[4] = Solubility of the compound in phosphate buffered saline containing 1% DMSO at pH 7.4 after 2 hrs by HPLC analysis; type: physicochemical
[5] = test system: MDA-MB-231; assay: Antitumor activity against human MDA-MB-231 cells xenografted in BALB/c nu/nu mouse assessed as tumor volume at 20 mg/kg, iv qd for 28 days relative to control; type: functional
In short: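 Female BALB/c nu/nu mice, 5–8 weeks old, implanted subcutaneously in the right flank with 1 × 10⁷ MDA-MB-231 cells in matrigel. Dosing began at about 100 mm³ mean tumour volume; 5 mice/group. Arms: vehicle (5% DMSO, 10% Cremophor in water) IV once daily, 20 mg/kg IV once daily, or 150 mg/kg PO twice daily, for 28 days. Caliper volumes and body weight every 2 days; T/C on day 28.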

[6] = test system: Mus musculus; assay: Toxicity in BALB/c nu/nu mouse xenografted with human MDA-MB-231 cells assessed as body weight loss at 150 mg/kg, po bid for 28 days; type: organism-based; parameters: dose 150 mg/kg, route oral; details: in vivo, 672 h
In short: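 Female BALB/c nu/nu mice, 5–8 weeks old, implanted subcutaneously in the right flank with 1 × 10⁷ MDA-MB-231 cells in matrigel. Treatment began at about 100 mm³ tumor volume; 5 mice per group. Dosing for 28 days: IV 20 mg/kg once daily or PO 150 mg/kg twice daily, in 5% DMSO/10% Cremophor in H₂O; vehicle controls included. Body weight and tumor size (caliper) recorded every 2 days.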

[7] = biological target: T1, Kinetochore protein NDC80 homolog (Homo sapiens) (UniProt O14777); assay: Inhibition of Hec1/Nek2 interaction in human K562 cells assessed as induction of Nek2 degradation after 24 hrs by western blot analysis; type: cell-based
T1 sequence (whole entry): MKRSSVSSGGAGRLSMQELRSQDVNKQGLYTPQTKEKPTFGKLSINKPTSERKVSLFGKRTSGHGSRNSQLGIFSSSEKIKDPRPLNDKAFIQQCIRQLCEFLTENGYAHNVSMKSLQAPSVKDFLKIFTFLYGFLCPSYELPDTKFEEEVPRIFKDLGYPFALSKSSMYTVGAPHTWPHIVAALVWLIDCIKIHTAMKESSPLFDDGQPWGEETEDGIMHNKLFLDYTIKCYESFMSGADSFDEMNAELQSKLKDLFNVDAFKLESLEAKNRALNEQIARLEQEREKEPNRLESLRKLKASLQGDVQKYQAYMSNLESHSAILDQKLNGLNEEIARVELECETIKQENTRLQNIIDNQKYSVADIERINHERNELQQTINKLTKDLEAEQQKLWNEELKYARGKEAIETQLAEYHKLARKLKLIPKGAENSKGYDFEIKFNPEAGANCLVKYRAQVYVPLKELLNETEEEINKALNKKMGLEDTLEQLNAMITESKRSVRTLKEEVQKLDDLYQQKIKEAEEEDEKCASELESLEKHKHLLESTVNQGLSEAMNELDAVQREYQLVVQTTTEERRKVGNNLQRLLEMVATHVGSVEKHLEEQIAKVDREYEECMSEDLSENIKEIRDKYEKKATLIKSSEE
In short: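 K562 cells exposed to DMSO or to 10, 100 or 1000 nM for 24 h. Nek2 and Hec1 detected by western blot in SDS sample buffer lysates, with actin as loading control and ECL detection.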

[8] = test system: MDA-MB-468; assay: Induction of mitotic abnormalities in human MDA-MB-468 cells assessed as proportion of cells displaying multipolar spindles at 100 nM after 48 hrs by immunofluorescent staining based microscopy (reference value: […]); type: functional
[9] = test system: MDA-MB-468; assay: Induction of mitotic abnormalities in human MDA-MB-468 cells assessed as proportion of cells displaying chromosomal misalignment at 10 nM after 48 hrs by immunofluorescent staining based microscopy (reference value: 21.4%); type: functional
[10] = test system: MDA-MB-468; assay: Induction of mitotic abnormalities in human MDA-MB-468 cells assessed as proportion of cells displaying chromosomal misalignment at 1000 nM after 48 hrs by immunofluorescent staining based microscopy (reference value: 21.4%); type: functional
[11] = test system: HeLa; assay: Induction of apoptosis in human HeLa cells assessed as reduction in XIAP protein expression at 1 uM after 24 to 48 hrs by western blot analysis; type: functional, cell-based
In short: (§1)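 HeLa cells given 1.0 μM compound, DMSO, or paclitaxel 100 nM for 24 and 48 h. Lysates made in SDS sample buffer, run on SDS-PAGE and transferred to PVDF. Blots probed for cleaved caspase-3, cleaved PARP, Bcl-2, Mcl-1 and XIAP, with actin as loading control, and detected by HRP-linked ECL.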

[12] = test system: HeLa; assay: Induction of apoptosis in human HeLa cells assessed as increase in cleaved caspase-3 level at 1 uM after 24 to 48 hrs by western blot analysis; type: functional, cell-based; in short: as §1
[13] = test system: HeLa; assay: Induction of apoptosis in human HeLa cells assessed as increase in cleaved PARP level at 1 uM after 24 to 48 hrs by western blot analysis; type: functional, cell-based; in short: as §1
[14] = test system: K562; assay: Growth inhibition of human K562 cells; type: functional
[15] = test system: HeLa; assay: Growth inhibition of human HeLa cells; type: functional
[16] = Growth inhibition of human HuH7 cells; type: functional; details: Huh-7
[17] = Growth inhibition of human PLC/PRF/5 cells; type: functional
[18] = test system: HepG2; assay: Growth inhibition of human HepG2 cells; type: functional
[19] = Growth inhibition of human WI38 cells; type: cell-based; details: WI-38 cells
[20] = Growth inhibition of human RPTEC cells; type: cell-based
[21] = biological target: Fibroblast growth factor receptor 1 (Homo sapiens, UniProt P11362); assay: Inhibition of FGFR1 (unknown origin) assessed as [33P] incorporation in substrate by TopCount microplate scintillation counting analysis
Chain of Fibroblast growth factor receptor 1 (P11362 whole entry): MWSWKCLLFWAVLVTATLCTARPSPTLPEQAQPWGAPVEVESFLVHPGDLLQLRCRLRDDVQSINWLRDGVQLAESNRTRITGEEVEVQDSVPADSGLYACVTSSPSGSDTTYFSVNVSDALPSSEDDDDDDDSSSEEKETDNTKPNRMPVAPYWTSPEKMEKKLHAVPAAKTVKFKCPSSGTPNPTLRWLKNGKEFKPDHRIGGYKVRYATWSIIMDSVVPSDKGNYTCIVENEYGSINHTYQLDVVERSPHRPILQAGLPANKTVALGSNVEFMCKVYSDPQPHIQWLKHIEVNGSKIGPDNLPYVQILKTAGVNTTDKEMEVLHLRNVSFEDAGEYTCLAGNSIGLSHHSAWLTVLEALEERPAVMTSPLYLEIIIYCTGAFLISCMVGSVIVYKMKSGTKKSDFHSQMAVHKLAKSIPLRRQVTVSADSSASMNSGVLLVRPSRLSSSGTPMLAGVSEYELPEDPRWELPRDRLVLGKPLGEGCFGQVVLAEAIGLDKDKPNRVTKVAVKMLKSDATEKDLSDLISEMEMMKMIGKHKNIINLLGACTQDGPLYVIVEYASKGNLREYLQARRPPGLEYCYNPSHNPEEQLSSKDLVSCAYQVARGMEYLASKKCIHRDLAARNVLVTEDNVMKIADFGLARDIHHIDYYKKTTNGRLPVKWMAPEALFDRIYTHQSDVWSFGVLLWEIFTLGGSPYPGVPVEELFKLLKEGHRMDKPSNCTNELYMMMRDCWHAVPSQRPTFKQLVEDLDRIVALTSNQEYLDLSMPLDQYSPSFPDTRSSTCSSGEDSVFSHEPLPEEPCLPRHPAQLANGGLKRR

[22] = biological target: Serine/threonine-protein kinase B-raf (Homo sapiens, UniProt P15056); assay: Inhibition of B-Raf (unknown origin) assessed as [33P] incorporation in substrate by TopCount microplate scintillation counting analysis
Chain of Serine/threonine-protein kinase B-raf (P15056 whole entry): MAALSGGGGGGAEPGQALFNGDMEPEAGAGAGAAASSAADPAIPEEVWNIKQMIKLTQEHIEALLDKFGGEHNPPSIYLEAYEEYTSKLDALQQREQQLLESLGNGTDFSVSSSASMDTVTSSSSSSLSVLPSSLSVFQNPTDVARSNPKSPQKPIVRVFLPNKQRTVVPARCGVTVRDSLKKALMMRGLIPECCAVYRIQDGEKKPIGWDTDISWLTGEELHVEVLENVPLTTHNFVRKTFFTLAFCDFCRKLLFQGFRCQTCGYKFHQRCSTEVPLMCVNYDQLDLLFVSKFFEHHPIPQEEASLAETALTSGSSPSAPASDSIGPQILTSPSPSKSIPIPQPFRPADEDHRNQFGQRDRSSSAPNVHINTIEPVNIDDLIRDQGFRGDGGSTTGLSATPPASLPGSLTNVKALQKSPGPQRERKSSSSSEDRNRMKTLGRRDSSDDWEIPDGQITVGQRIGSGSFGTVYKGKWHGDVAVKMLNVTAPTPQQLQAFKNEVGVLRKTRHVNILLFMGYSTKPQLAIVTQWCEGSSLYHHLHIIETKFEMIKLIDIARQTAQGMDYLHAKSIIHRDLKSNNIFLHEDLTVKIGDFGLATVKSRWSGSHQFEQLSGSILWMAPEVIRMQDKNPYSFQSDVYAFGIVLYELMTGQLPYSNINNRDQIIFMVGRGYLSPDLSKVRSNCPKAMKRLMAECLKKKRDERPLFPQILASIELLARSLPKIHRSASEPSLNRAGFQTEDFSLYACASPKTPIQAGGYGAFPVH

[23] = biological target: RAF proto-oncogene serine/threonine-protein kinase (Homo sapiens, UniProt P04049); assay: Inhibition of C-Raf (unknown origin) assessed as [33P] incorporation in substrate by TopCount microplate scintillation counting analysis
Chain of RAF proto-oncogene serine/threonine-protein kinase (P04049 whole entry): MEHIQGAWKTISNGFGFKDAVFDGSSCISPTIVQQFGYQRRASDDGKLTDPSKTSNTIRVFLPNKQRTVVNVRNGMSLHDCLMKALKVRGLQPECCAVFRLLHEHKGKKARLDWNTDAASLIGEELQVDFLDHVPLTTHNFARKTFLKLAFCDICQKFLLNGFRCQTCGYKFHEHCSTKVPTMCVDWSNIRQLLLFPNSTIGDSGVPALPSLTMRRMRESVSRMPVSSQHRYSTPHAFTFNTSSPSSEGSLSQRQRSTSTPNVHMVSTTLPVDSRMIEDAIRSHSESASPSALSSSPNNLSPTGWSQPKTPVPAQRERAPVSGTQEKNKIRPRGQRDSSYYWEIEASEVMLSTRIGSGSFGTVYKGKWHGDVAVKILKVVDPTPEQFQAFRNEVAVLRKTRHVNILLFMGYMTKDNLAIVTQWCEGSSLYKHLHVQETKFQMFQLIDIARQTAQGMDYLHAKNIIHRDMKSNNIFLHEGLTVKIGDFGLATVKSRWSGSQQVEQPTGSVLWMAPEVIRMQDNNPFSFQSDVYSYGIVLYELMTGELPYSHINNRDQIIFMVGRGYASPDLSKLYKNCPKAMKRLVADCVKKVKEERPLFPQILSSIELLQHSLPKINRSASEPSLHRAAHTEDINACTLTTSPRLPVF

[24] = biological target: Hepatocyte growth factor receptor (Homo sapiens, UniProt P08581); assay: Inhibition of MET (unknown origin) assessed as [33P] incorporation in substrate by TopCount microplate scintillation counting analysis
Chain of Hepatocyte growth factor receptor (P08581 whole entry): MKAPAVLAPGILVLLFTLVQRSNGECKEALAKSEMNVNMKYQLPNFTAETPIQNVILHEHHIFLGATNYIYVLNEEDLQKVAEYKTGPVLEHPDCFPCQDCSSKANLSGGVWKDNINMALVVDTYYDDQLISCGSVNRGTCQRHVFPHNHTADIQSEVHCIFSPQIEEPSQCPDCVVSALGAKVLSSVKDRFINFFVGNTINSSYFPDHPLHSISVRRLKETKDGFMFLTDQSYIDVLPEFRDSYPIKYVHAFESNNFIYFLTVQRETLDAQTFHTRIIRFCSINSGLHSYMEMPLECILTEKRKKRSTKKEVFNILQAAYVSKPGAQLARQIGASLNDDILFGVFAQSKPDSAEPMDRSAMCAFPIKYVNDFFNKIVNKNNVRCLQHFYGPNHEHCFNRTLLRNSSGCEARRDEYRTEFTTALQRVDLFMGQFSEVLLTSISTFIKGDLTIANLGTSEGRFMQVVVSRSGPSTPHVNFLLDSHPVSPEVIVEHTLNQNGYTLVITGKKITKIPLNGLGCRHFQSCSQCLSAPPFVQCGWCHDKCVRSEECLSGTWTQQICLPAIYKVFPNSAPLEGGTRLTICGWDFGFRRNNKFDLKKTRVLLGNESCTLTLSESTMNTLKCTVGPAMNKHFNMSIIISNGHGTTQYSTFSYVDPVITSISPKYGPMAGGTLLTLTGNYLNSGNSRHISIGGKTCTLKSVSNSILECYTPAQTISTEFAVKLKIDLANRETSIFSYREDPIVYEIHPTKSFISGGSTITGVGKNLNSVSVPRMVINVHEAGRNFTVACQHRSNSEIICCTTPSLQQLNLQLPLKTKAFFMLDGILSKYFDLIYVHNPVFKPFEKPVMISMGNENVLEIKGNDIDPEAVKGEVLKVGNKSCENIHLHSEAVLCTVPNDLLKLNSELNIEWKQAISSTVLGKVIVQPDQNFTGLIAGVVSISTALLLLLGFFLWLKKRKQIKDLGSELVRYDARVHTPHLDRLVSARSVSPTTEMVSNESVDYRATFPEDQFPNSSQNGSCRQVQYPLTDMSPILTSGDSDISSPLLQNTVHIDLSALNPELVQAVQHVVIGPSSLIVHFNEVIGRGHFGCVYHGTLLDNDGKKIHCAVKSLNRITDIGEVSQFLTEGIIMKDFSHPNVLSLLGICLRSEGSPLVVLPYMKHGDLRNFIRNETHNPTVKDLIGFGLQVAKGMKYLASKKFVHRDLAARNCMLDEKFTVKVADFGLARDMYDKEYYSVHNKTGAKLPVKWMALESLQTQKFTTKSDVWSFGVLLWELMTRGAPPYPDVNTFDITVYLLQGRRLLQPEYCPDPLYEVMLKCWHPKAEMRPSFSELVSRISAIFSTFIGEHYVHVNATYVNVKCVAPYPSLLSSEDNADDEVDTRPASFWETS

[25] = biological target: Voltage-gated inwardly rectifying potassium channel KCNH2 (Homo sapiens, UniProt Q12809); assay: Displacement of [3H]astemizole from human ERG after 60 mins by competitive binding assay
Chain of Voltage-gated inwardly rectifying potassium channel KCNH2 (Q12809 whole entry): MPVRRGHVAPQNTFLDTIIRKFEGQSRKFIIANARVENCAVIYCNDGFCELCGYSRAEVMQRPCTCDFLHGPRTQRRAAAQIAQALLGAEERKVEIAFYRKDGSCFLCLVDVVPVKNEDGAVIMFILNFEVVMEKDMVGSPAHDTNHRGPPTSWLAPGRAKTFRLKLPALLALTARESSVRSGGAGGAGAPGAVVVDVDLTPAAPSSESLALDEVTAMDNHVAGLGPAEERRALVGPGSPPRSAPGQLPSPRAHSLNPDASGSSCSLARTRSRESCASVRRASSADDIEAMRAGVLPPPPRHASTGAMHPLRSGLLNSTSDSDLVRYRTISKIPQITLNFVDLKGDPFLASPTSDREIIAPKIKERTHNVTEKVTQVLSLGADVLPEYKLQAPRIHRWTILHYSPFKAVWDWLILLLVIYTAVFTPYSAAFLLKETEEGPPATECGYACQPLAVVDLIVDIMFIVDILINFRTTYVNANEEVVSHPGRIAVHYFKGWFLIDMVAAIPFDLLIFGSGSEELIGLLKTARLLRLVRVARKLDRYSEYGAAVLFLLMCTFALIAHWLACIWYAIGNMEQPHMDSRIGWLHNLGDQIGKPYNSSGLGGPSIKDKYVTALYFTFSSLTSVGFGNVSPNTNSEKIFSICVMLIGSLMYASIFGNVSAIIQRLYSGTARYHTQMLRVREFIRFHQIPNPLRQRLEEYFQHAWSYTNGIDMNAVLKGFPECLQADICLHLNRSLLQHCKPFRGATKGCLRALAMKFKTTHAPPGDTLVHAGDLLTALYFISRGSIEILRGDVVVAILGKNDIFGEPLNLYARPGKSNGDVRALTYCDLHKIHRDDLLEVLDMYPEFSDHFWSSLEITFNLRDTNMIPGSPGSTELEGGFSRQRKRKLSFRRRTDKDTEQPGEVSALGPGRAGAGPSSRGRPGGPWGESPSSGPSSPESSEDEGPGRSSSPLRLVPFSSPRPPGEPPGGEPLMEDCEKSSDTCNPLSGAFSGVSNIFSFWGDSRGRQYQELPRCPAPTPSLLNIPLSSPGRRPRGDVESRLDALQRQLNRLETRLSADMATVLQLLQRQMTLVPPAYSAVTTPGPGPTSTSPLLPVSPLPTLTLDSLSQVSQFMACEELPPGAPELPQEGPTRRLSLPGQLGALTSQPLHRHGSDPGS

SMILES: COc1ccc(Oc2cc(C)c(-c3csc(NC(=O)c4ccnc(F)c4)n3)c(C)c2)cc1
- IC50 [1]: 16.3 nM
- IC50 [2]: 40 nM
- IC50 [3]: 20 nM
- solubility kinetic at 2 h [4]: 0.19 µM (≈ 0.0854 µg/mL)
- T/C [5]: 32%
- Activity [6]: < 5%
- Activity [7]: Dose-dependent effect
- Activity [8]: 29.1%
- Activity [9]: 23.9%
- Activity [10]: 20%
- inhibition [11]: Active
- Activity [12]: Active
- Activity [13]: Active
- GI50 [14]: 56.2 nM
- GI50 [15]: 22.8 nM
- GI50 [16]: 79.6 nM
- GI50 [17]: 79.6 nM
- GI50 [18]: 191 nM
- GI50 [19]: > 9000 nM
- GI50 [20]: > 9000 nM
- IC50 [21]: > 10000 nM
- IC50 [22]: > 10000 nM
- IC50 [23]: > 10000 nM
- IC50 [24]: > 10000 nM
- IC50 [25]: > 10000 nM
